From ChEMBL document CHEMBL1949631, “Novel 3-phenylpiperidine-4-carboxamides as highly potent and orally long-acting neurokinin-1 receptor antagonists with reduced CYP3A induction” (Bioorg Med Chem, 2012)

What was measured:
Substance-P receptor = Substance-P receptor (Homo sapiens, UniProt P25103); experiment: Displacement of [125I]BH-SP from tachykinin NK1 receptor in human IM9 cells after 30 mins by scintillation counting; assay type: cell-based, IM-9
Summary of the method: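 Receptor membranes from human IM-9 lymphoblasts (grown 3 days, homogenised, spun 40,000 g) in 50 mM Tris-HCl pH 7.4 with 0.02% BSA, protease inhibitors and 3 mM MnCl2. Incubated with [125I]BH-SP (final 130 pM) for 30 min at room temperature in 0.2 mL. Nonspecific binding defined with 2×10^-6 M SP. Read by rapid GF/C filtration (PEI-soaked filters), three washes, scintillation counting.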

Cavia porcellus [1] = experiment: Inhibition of GR73632-induced increase in locomotor activity in Hartley guinea pig at 0.3 mg/kg, iv after 5 mins relative to control; assay type: functional
Summary of the method: (§1)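 Male Hartley guinea pigs, 6–8 per group. Compound or vehicle in DMA-PEG400 (1:1, v/v), 0.5 mL/kg, given intravenously just before intracerebroventricular infusion of the NK1 agonist […]. %inh. is taken from activity counts relative to vehicle-treated and sham-infused groups. Values are averages of 5–10 independent experiments.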

Cavia porcellus [2] = experiment: Inhibition of GR73632-induced increase in locomotor activity in po dosed Hartley guinea pig after 1 hr; assay type: functional; conditions: read-out: ID50 (the source's name)
Summary of the method: (§2)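 Male Hartley guinea pigs, 6–8 per group, dosed orally with compound suspended in 0.5% methylcellulose (2 mL/kg), or vehicle, 0.75 h (1 h line) or 23.75 h (24 h line) before intracerebroventricular […] infusion. %inh. comes from locomotor counts corrected for the sham-infused group against the vehicle control. ID50 and 95% CI come from linear regression of the dose–response.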

Cavia porcellus [3] = experiment: Inhibition of GR73632-induced increase in locomotor activity in po dosed Hartley guinea pig after 24 hrs; assay type: functional; conditions: read-out: ID50 (the source's name); summary of the method: as §2
[4] = AUC (0 to 24 hrs) in rat at 1 mg/kg, po; assay type: ADME, organism-based; set-up: time < 24 hr, dose 1 mg/kg, route oral; conditions: plasma
Summary of the method: (§3)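 Single oral dose of 1 mg/kg. Blood concentration–time curve used to derive AUC, mean residence time and bioavailability.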

[5] = AUC (0 to 24 hrs) in guinea pig at 1 mg/kg, po; assay type: ADME, organism-based, Cavia porcellus; set-up: time < 24 hr, dose 1 mg/kg, route oral; conditions: plasma; summary of the method: as §3
[6] = AUC (0 to 24 hrs) in dog at 1 mg/kg, po; assay type: ADME, organism-based, Canis lupus familiaris; set-up: time < 24 hr, dose 1 mg/kg, route oral; conditions: plasma; summary of the method: as §3
[7] = AUC (0 to 24 hrs) in monkey at 1 mg/kg, po; assay type: ADME, organism-based, Macaca mulatta; set-up: time < 24 hr, dose 1 mg/kg, route oral; conditions: rhesus monkey, plasma; summary of the method: as §3
[8] = Mean residence time in rat at 1 mg/kg, po; assay type: ADME, organism-based; set-up: dose 1 mg/kg, route oral; conditions: in vivo; summary of the method: as §3
[9] = Mean residence time in guinea pig at 1 mg/kg, po; assay type: ADME, organism-based, Cavia porcellus; set-up: dose 1 mg/kg, route oral; conditions: in vivo; summary of the method: as §3
[10] = Mean residence time in dog at 1 mg/kg, po; assay type: ADME, organism-based, Canis lupus familiaris; set-up: dose 1 mg/kg, route oral; conditions: in vivo; summary of the method: as §3
[11] = Mean residence time in monkey at 1 mg/kg, po; assay type: ADME, organism-based, Macaca mulatta; set-up: dose 1 mg/kg, route oral; conditions: rhesus monkey, in vivo; summary of the method: as §3
[12] = Oral bioavailability in rat at 1 mg/kg; assay type: ADME, organism-based; conditions: in vivo; summary of the method: as §3
[13] = Oral bioavailability in guinea pig at 1 mg/kg; assay type: ADME, organism-based, Cavia porcellus; conditions: in vivo; summary of the method: as §3
[14] = Oral bioavailability in dog at 1 mg/kg; assay type: ADME, organism-based, Canis lupus familiaris; conditions: in vivo; summary of the method: as §3
[15] = Oral bioavailability in monkey at 1 mg/kg; assay type: ADME, organism-based, Macaca mulatta; conditions: rhesus monkey, in vivo; summary of the method: as §3
[16] = Metabolic stability in rat microsomes; assay type: ADME, Microsome
[17] = Metabolic stability in guinea pig microsomes; assay type: ADME, Cavia porcellus, Microsome
[18] = Metabolic stability in dog microsomes; assay type: ADME, Canis lupus familiaris, Microsome
[19] = Metabolic stability in monkey microsomes; assay type: ADME, Macaca mulatta, Microsome; conditions: rhesus monkey
[20] = target: T1, Nuclear receptor subfamily 1 group I member 2 (Homo sapiens, UniProt O75469); experiment: Induction of human PXR-mediated CYP3A activity at 10 uM
T1 sequence (O75469 whole entry): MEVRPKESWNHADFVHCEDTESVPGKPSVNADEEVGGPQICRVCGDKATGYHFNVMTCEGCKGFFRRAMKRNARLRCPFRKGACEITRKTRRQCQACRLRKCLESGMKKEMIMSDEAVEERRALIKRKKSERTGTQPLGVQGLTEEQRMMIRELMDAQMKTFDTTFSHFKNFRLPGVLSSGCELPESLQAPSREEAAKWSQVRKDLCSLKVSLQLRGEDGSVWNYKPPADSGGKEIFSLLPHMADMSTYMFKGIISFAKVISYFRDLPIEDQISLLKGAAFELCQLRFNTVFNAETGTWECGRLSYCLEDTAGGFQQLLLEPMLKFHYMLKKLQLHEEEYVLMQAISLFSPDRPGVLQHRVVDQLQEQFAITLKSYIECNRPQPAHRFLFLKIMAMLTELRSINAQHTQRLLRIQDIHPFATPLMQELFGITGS

[21] = (§4) Metabolic stability in human liver microsomes assessed as parent compound remaining at 1 uM after 15 to 30 mins by HPLC analysis; assay type: ADME, Microsome; conditions: liver microsomes, read-out: Stability
Summary of the method: (§5)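 Compound at 1 μM incubated with human liver microsomes for 15 and 30 min under standard conditions. Remaining parent compound quantified by HPLC and expressed as μL/mg/min.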

Cavia porcellus [22] = experiment: Inhibition of GR73632-induced increase in locomotor activity in Hartley guinea pig at 0.1 mg/kg, iv after 5 mins relative to control; assay type: functional; summary of the method: as §1
Liver microsomes = experiment: as §4; assay type: ADME, Microsome; conditions: microsomes, 1 µM; summary of the method: as §5

Sequence of Substance-P receptor (P25103 whole entry): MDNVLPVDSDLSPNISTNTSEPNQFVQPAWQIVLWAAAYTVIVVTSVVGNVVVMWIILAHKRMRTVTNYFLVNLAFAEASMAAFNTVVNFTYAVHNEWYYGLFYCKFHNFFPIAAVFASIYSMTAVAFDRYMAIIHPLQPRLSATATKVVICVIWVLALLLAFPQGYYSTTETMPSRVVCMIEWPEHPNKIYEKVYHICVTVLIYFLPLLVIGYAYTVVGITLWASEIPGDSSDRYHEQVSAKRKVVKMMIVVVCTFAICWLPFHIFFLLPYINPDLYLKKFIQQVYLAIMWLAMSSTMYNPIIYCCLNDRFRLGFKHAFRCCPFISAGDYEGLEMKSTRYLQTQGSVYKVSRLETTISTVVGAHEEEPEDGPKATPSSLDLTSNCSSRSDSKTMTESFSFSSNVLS

Row | SMILES | IC50 (Substance-P receptor) [nM] | inhibition in vivo at 0.3 mg/kg (Cavia porcellus [1]) [%] | microsomal CLint at 1 µM [21] [µL/min/mg] | further results
1 | CC(=O)N1CCC(C(=O)N2CC[C@H](C(=O)N(C)Cc3cc(C(F)(F)F)cc(C(F)(F)F)c3)[C@@H](c3ccccc3C)C2)CC1 (racemic) | 0.032 | 60.1 | – | –
2 | Cc1cc(F)ccc1[C@H]1CN(C(=O)C(N)=O)CC[C@@H]1C(=O)N(C)[C@@H](C)c1cc(C(F)(F)F)cc(C(F)(F)F)c1 | – | – | 2 | ED50 (Cavia porcellus [2]): 0.1 mg/kg; ED50 (Cavia porcellus [3]): 0.57 mg/kg; AUC(0-t) at 24 h [4]: 521 ng·h/mL; AUC(0-t) at 24 h [5]: 1080 ng·h/mL; AUC(0-t) at 24 h [6]: 2150 ng·h/mL; AUC(0-t) at 24 h [7]: 1040 ng·h/mL; MRT [8]: 4.5 h; MRT [9]: 7.5 h; MRT [10]: 6.5 h; MRT [11]: 6.4 h; bioavailability [12]: 29%; bioavailability [13]: 83%; bioavailability [14]: 40%; bioavailability [15]: 38%; Stability [16]: 13 µL/mg/min; Stability [17]: 3 µL/mg/min; Stability [18]: 0 µL/mg/min; Stability [19]: 14 µL/mg/min; Activity [20]: 3%; inhibition in vivo at 0.1 mg/kg (Cavia porcellus [22]): 78.9%
3 | CNC(=O)N1CC[C@H](C(=O)N(C)Cc2cc(C(F)(F)F)cc(C(F)(F)F)c2)[C@@H](c2ccc(F)cc2C)C1 (racemic) | 0.048 | 80 | 199 | –
4 | Cc1cc(F)ccc1[C@H]1CN(C(N)=O)CC[C@@H]1C(=O)N(C)Cc1cc(C(F)(F)F)cc(C(F)(F)F)c1 (racemic) | 0.035 | 80.3 | 112 | –
5 | CC(=O)N1CCC(C(=O)N2CC[C@H](C(=O)N(C)Cc3cc(C(F)(F)F)cc(C(F)(F)F)c3)[C@@H](c3cccc(C)c3)C2)CC1 (racemic) | 0.14 | – | – | –
6 | CC(=O)N1CCC(C(=O)N2CC[C@H](C(=O)N(C)Cc3cc(C(F)(F)F)cc(C(F)(F)F)c3)[C@@H](c3ccccc3C(C)C)C2)CC1 (racemic) | 0.21 | – | – | –
7 | CN(Cc1cc(C(F)(F)F)cc(C(F)(F)F)c1)C(=O)[C@@H]1CCNC[C@H]1c1ccccc1 (racemic) | 2.6 | – | – | –
8 | CC(=O)N1CCC(C(=O)N2CC[C@@H](C(=O)N(C)Cc3cc(C(F)(F)F)cc(C(F)(F)F)c3)[C@H](c3ccccc3)C2)CC1 (racemic) | – | 72.1 | – | –
9 | Cc1cc(F)ccc1[C@H]1CN(C(=O)C(N)=O)CC[C@@H]1C(=O)N(C)Cc1cc(C(F)(F)F)cc(C(F)(F)F)c1 (racemic) | 0.052 | 86.7 | – | Stability (Liver microsomes): 40 µL/mg/min
10 | CONC(=O)N1CC[C@H](C(=O)N(C)Cc2cc(C(F)(F)F)cc(C(F)(F)F)c2)[C@@H](c2ccc(F)cc2C)C1 (racemic) | 0.073 | – | – | inhibition in vivo at 0.1 mg/kg (Cavia porcellus [22]): -23.9%
11 | Cc1cc(F)ccc1[C@H]1CN(C(=O)C(N)=O)CC[C@@H]1C(=O)N(C)[C@H](C)c1cc(C(F)(F)F)cc(C(F)(F)F)c1 | 0.2 | – | 57 | inhibition in vivo at 0.1 mg/kg (Cavia porcellus [22]): 43.1%
12 | CNC(=O)C(=O)N1CC[C@H](C(=O)N(C)Cc2cc(C(F)(F)F)cc(C(F)(F)F)c2)[C@@H](c2ccc(F)cc2C)C1 (racemic) | 0.11 | 51.5 | 115 | –
13 | CC(=O)NCC(=O)N1CC[C@@H](C(=O)N(C)Cc2cc(C(F)(F)F)cc(C(F)(F)F)c2)[C@H](c2ccccc2)C1 (racemic) | 12 | – | – | –
14 | Cc1cc(F)ccc1[C@H]1CN(C(=O)C(N)=O)CC[C@@H]1C(=O)N(C)Cc1cc(C(F)(F)F)cc(C(F)(F)F)c1 | 0.02 | – | 30 | ED50 (Cavia porcellus [2]): 0.14 mg/kg; ED50 (Cavia porcellus [3]): 0.72 mg/kg; inhibition in vivo at 0.1 mg/kg (Cavia porcellus [22]): 88.8%
15 | CC(=O)N1CCC(C(=O)N2CC[C@H](C(=O)N(C)Cc3cc(C(F)(F)F)cc(C(F)(F)F)c3)[C@@H](c3ccc(F)cc3)C2)CC1 (racemic) | 0.052 | 41.4 | – | –
16 | CC(=O)N1CC[C@@H](C(=O)N(C)Cc2cc(C(F)(F)F)cc(C(F)(F)F)c2)[C@H](c2ccccc2)C1 (racemic) | 2.6 | – | – | –
17 | CN(Cc1cc(C(F)(F)F)cc(C(F)(F)F)c1)C(=O)[C@H]1CCNC[C@H]1c1ccccc1 (relative stereo) | 5.6 | – | – | –
18 | CC(=O)N1CCC(C(=O)N2CCC(C(=O)N(C)Cc3cc(C(F)(F)F)cc(C(F)(F)F)c3)=C(c3ccccc3)C2)CC1 | 0.17 | – | – | –
19 | Cc1cc(F)ccc1[C@H]1CN(C(=O)C(=O)NO)CC[C@@H]1C(=O)N(C)Cc1cc(C(F)(F)F)cc(C(F)(F)F)c1 (racemic) | 0.046 | – | 2 | inhibition in vivo at 0.1 mg/kg (Cavia porcellus [22]): -15.5%
20 | CC(=O)N1CCC(C(=O)N2CC[C@H](C(=O)N(C)Cc3cc(C(F)(F)F)cc(C(F)(F)F)c3)[C@@H](c3ccc(F)cc3C)C2)CC1 (racemic) | 0.047 | 105 | 111 | Activity [20]: 2%
21 | CC(=O)N1CC[C@H](C(=O)N(C)Cc2cc(C(F)(F)F)cc(C(F)(F)F)c2)[C@H](c2ccccc2)C1 (racemic) | 3.2 | – | – | –
22 | CCc1ccccc1[C@H]1CN(C(=O)C2CCN(C(C)=O)CC2)CC[C@@H]1C(=O)N(C)Cc1cc(C(F)(F)F)cc(C(F)(F)F)c1 (racemic) | 0.064 | – | – | –
23 | CC(=O)N1CCC(C(=O)N2CC[C@H](C(=O)N(C)Cc3cc(C(F)(F)F)cc(C(F)(F)F)c3)[C@@H](c3ccc(C)cc3)C2)CC1 (racemic) | 0.18 | – | – | –
24 | CC(=O)N1CCC(C(=O)N2CC[C@@H](C(=O)NCc3cc(C(F)(F)F)cc(C(F)(F)F)c3)[C@H](c3ccccc3)C2)CC1 (racemic) | 2.7 | – | – | –
25 | CC(=O)NCC(=O)N1CC[C@H](C(=O)N(C)Cc2cc(C(F)(F)F)cc(C(F)(F)F)c2)[C@@H](c2ccc(F)cc2C)C1 (racemic) | 0.043 | 48.9 | 59 | –
26 | Cc1cc(F)ccc1[C@@H]1CN(C(=O)C(N)=O)CC[C@H]1C(=O)N(C)Cc1cc(C(F)(F)F)cc(C(F)(F)F)c1 | > 100 | – | – | –
